Active and inactive are the calls of the source.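 How the source made its calls, unless noted: active means inhibition above 20% together with a positive visual image hit; inconclusive means visual image hit but inhibition not above 20%; inactive means no visual image hit.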
How the values were obtained:
[1] = inhibitors of TNFa-induced NFkB p65 translocation, primary screen, imaging, HUVEC, MLSMR starter and 10KST1 sets (AID 438); settings: HUVEC TNFa-induced p65 nuclear translocation; cell count: measured here: nuclei count (cytotoxicity indicator), at 2.08 µM; inhibition: at 2 µM, stronger effect = higher value, 0% TNFa-plus-vehicle, 100% no-TNFa wells;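 further: compound added about 3h40 before a 20 min TNFalpha stimulation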;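 on inhibition: signal is the nuclear over cytoplasmic p65 intensity ratio per well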
[2] = reduction of polyQ htt aggregates in cells – imaging, exon1htt(103Q)mCFP cells, high-content imaging, primary screen (AID 483;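 active means visual image review flags a hit and inhibition of aggregation exceeds 20%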;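 further: compound exposure lasted 3 days before fixation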;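 on nuclei count: percent of the per-plate median nuclei count of sample wells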); settings: exon1htt(103Q)mCFP cell line, aggregate imaging, at 2 µM; inhibition of aggregation: stronger effect = higher value; nuclei count: measured here: cell count, toxicity
[3] = endothelial E-selectin expression blockers – imaging, HUVEC, immunofluorescence, MLSMR starter and 10KST1 sets, primary screen (AID 487;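 active means visually confirmed hit in the image check and inhibition above 20%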;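 on inhibition: signal is fraction of cell area covered by stained E-selectin grains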;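 on nuclei count: 100% = median nuclei count of all wells on the same plate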); settings: HUVEC TNFalpha-induced E-selectin immunofluorescence imaging, at 2 µM; inhibition: stronger effect = higher value; nuclei count: measured here: cell number, toxicity
[4] = target: Voltage-gated potassium channel subunit beta-2 (Rattus norvegicus) (UniProt P62483); test: inhibitors of rat Kvbeta2 reductase activity – biochemical, NADPH fluorescence, primary screen (AID 622;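 active means fluorescence slope higher than the sample average by over 3 SD, cut at about -0.22 in these data, passing the limit was not always enough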;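 further: slope of raw intensity against log time taken from 70 to 1610 s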); settings: recombinant KvBeta, 4-cyanobenzaldehyde reduction, at 10 µM, stronger effect = higher value
[5] = target: Voltage-gated potassium channel subunit beta-2 (Rattus norvegicus) (UniProt P62483); test: enhancers of rat Kvbeta2 NADPH turnover – biochemical, NADPH fluorescence, primary screen (AID 623;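 active means NADPH fluorescence slope more negative than the mean of all samples by about 3 SD, 99.7% confidence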;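 further: fluorescence intensity change per second fitted from 20 to 320 s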); settings: Recombinant KvBeta, NADPH fluorescence decrease slope, 10 min; at 10 µM; stronger effect = lower value
[6] = target: Muscarinic acetylcholine receptor M4 (Homo sapiens) (UniProt P08173); test: M4-linked GIRK flux change, two-sided – cell-based, HEK293 M4/GIRK, thallium flux, BTC-AM, M4 allosteric agonist project, primary screen (AID 625;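 active means fluorescence slope after compound addition differing from the mean of all tested samples at 99.7% confidence, mostly higher but some lower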;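 further: thallium influx through GIRK channels coupled to M4 in HEK293 cells with BTC-AM dye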); settings: at 10 µM, actives lie on both sides
Procedure, shortened: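 Assay system: HEK293 cells with M4 receptor and GIRK channels / Controls: carbachol and DMSO controls / Schedule: 1 h dye loading, 2 min kinetic read / Technique: kinetic fluorescence with BTC-AM dye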

[7] = blockers of RIG-like receptor reporter activation – cell-based, Sendai virus stimulus, luciferase, 10K MLSCN set, TLR/RLR signaling modifier project, primary screen (AID 602276;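 active means inhibition at or above 50% at 10 µM; inactive means inhibition below 50%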;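 further: firefly luciferase from ISG56 promoter only with Renilla not read in this screen; 0% = Sendai virus plus DMSO and 100% = medium plus DMSO without virus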); settings: HEK293 RL24 IRF3 luciferase reporter, at 10 µM, stronger effect = higher value
[8] = TLR3 IRF3 reporter activation blockers – cell-based, poly I:C stimulus, luciferase, 10K MLSCN set, primary screen (AID 602277;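 active means inhibition of the reporter signal at or above 50%; inactive means inhibition below 50%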); settings: HEK293-TLR3 RL24 IRF3 luciferase reporter, at 10 µM, stronger effect = higher value

Chain of Voltage-gated potassium channel subunit beta-2 (Rattus norvegicus) (P62483 whole entry, looked up): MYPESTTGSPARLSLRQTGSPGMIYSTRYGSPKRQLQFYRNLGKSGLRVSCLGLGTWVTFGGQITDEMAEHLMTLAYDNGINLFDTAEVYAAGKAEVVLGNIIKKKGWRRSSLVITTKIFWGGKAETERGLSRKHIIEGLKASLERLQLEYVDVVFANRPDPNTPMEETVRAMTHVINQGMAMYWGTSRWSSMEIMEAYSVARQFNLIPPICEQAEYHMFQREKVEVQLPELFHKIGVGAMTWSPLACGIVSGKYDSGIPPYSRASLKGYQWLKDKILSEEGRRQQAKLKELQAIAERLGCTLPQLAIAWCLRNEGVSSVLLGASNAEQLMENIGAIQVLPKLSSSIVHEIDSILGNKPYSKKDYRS
Chain of Muscarinic acetylcholine receptor M4 (Homo sapiens) (P08173 whole entry, looked up): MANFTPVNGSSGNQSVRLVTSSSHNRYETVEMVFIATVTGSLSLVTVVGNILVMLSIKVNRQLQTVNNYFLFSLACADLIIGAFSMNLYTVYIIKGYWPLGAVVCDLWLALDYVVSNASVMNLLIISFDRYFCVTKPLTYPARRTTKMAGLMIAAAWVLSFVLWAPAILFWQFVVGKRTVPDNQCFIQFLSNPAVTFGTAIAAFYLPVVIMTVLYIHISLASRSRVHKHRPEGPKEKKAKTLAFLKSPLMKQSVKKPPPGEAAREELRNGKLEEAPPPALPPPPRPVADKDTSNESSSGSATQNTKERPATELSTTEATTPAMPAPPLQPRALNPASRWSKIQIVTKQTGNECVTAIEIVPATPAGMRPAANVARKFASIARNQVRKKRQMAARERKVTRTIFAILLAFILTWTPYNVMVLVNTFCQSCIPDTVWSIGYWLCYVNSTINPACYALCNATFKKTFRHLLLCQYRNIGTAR

Row | Compound | cell count [1] | inhibition [1] | inhibition of aggregation [2] | nuclei count [2] [%] | inhibition [3] | nuclei count [3] [%] | fluorescence slope [4] | NADPH fluorescence slope [5] | fluorescence slope [6] | inhibition [7] | inhibition [8]
1 | NC(=O)c1oc2ccc(Cl)cc2c1NC(=O)CN1CCOCC1 | 436 | 2.7% (inactive) | 3.6% (inactive) | 112 | -114% (inactive) | 123 | -0.53 (inactive) | -5.2e-05 (inactive) | 0.00578 (inactive) | 4.86% (inactive) | 1.98% (inactive)
2 | c1cnn(-c2cc(N3CCOCC3)ncn2)c1 | 301 | -5% (inactive) | 20.4% (inactive) | 85.2 | 2.8% (inactive) | 101 | -0.5 (inactive) | 7.1e-05 (inactive) | 0.0047 (inactive) | -15.2% (inactive) | -21.2% (inactive)
3 | Cc1c(NC(=O)C2CCCNC2=O)c(=O)n(-c2ccccc2)n1C (stereo not drawn) | 394 | -2.2% (inactive) | -1.6% (inactive) | 101 | -36.5% (inactive) | 106 | -0.495 (inactive) | 3.2e-05 (inactive) | 0.00472 (inactive) | 11.5% (inactive) | 6.36% (inactive)
4 | CCOC(=O)C(CC)(CCC(=O)O)c1csc(N)n1 (stereo not drawn) | 518 | 9.6% (inactive) | -2.8% (inactive) | 91.6 | 14.4% (inactive) | 98.1 | -0.518 (inactive) | -3.9e-05 (inactive) | 0.00527 (inactive) | 13.6% (inactive) | 18% (inactive)
5 | CC(C)OC(=O)CSc1nnnn1-c1ccc2c(c1)OCCO2 | 294 | -9.9% (inactive) | -2.7% (inactive) | 111 | -0.1% (inactive) | 118 | -0.228 (inactive) | -3.6e-05 (inactive) | 0.00598 (inactive) | -0.252% (inactive) | -97.9% (inactive)
6 | CCNC(=O)c1ccc(NS(=O)(=O)c2ccccc2)cc1 | 340 | -4.8% (inactive) | 16% (inactive) | 123 | -44.8% (inactive) | 102 | -0.551 (inactive) | -0.000105 (inactive) | 0.00291 (inactive) | 13.3% (inactive) | 12.4% (inactive)
7 | Cc1ccc(C(=O)CSc2nnc(CNc3ccc(C)cc3C)o2)cc1 | 553 | -7.3% (inactive) | 19.7% (inactive) | 97.5 | -124% (inactive) | 193 | -0.477 (inactive) | -8.9e-06 (inactive) | 0.00488 (inactive) | 6.54% (inactive) | -0.256% (inactive)
8 | O=C(Nc1ccc(F)cc1)c1cccc2c1C(=O)N(Cc1ccccn1)C2 | 811 | 2.1% (inactive) | 4.1% (inactive) | 98.1 | -108% (inactive) | 126 | -0.576 (inactive) | -3e-05 (inactive) | 0.00591 (inactive) | 0.0917% (inactive) | -22.2% (inactive)
9 | N/C(Cn1nnc(-c2ccccc2)n1)=N\O | 707 | 5.4% (inactive) | -14.8% (inactive) | 108 | 12.5% (inactive) | 114 | -0.463 (inactive) | 2.3e-05 (inactive) | 0.00645 (inactive) | -16.8% (inactive) | 89.1% (active)
10 | Nc1nc(SCCOc2ccccc2)n[nH]1 | 256 | -3% (inactive) | 18.6% (inactive) | 76.7 | -41.8% (inactive) | 105 | -0.571 (inactive) | -1.8e-05 (inactive) | 0.00618 (inactive) | 4.33% (inactive) | 3.33% (inactive)
11 | CCC(C)n1[nH]c(=O)c2c(C)cc(C)nc21 (stereo not drawn) | 405 | 1.8% (inactive) | 2.2% (inactive) | 101 | -50.1% (inactive) | 108 | -0.565 (inactive) | -5.9e-05 (inactive) | 0.00534 (inactive) | 6.37% (inactive) | 15.3% (inactive)
12 | CCn1c(SCC(=O)N2CCCc3ccccc32)nnc1-c1cccs1 | 697 | 1.4% (inactive) | 4.3% (inactive) | 98.7 | -172% (inactive) | 129 | -0.531 (inactive) | -2.4e-05 (inactive) | 0.00467 (inactive) | 14% (inactive) | 13.4% (inactive)
13 | Cc1ccccc1Cn1nc(C)c(NC(=O)c2noc3c2CCCC3)c1C | 191 | -1.3% (inactive) | 7.3% (inactive) | 101 | -13.5% (inactive) | 120 | -0.571 (inactive) | -2.7e-05 (inactive) | 0.00499 (inactive) | -24.6% (inactive) | -32% (inactive)
14 | CSc1nnc(-c2cnccn2)n1C | 679 | -15.7% (inactive) | -6.5% (inactive) | 121 | -73.6% (inactive) | 109 | -0.603 (inactive) | -3.8e-06 (inactive) | 0.00641 (inactive) | 22.1% (inactive) | 25.7% (inactive)
15 | COCCCNC(=O)c1ccc2c(c1)OCO2 | 391 | 1.4% (inactive) | 0.6% (inactive) | 107 | -36.4% (inactive) | 108 | -0.567 (inactive) | -9.1e-05 (inactive) | 0.00354 (inactive) | -10.8% (inactive) | -37.6% (inactive)
16 | Cc1nc2ccc(S(=O)(=O)NCC(=O)O)cc2s1 | 423 | 5.2% (inactive) | -3% (inactive) | 110 | -56.1% (inactive) | 118 | -0.45 (inactive) | 4.8e-05 (inactive) | 0.00579 (inactive) | -1.77% (inactive) | 13% (inactive)
17 | CCOC(=O)c1sc2ncn(/N=C/N(C)C)c(=O)c2c1C | 415 | -2.7% (inactive) | 40.3% (active) | 72.6 | 20.9% (inactive) | 85.9 | -0.385 (inactive) | 6.4e-06 (inactive) | 0.00524 (inactive) | 5.64% (inactive) | 6.76% (inactive)
18 | Cc1nc(SCC(=O)N2CCC(C(N)=O)CC2)n[nH]1 | 516 | -17.1% (inactive) | -2.4% (inactive) | 98.4 | -33.4% (inactive) | 119 | -0.581 (inactive) | -5.6e-05 (inactive) | 0.00602 (inactive) | -0.32% (inactive) | -1.6% (inactive)
19 | COc1ccc(N(CC(=O)Nc2ccccc2SC)S(C)(=O)=O)cc1OC | 485 | -15.7% (inactive) | -12% (inactive) | 65.5 | -4.5% (inactive) | 102 | -0.468 (inactive) | -9.7e-06 (inactive) | 0.00494 (inactive) | 19.9% (inactive) | 19.3% (inactive)
20 | C=CCNC(=O)CNS(=O)(=O)c1ccc(F)cc1 | 443 | -2.6% (inactive) | 11.8% (inactive) | 73.9 | 36.9% (inactive) | 88 | -0.592 (inactive) | 1e-05 (inactive) | 0.00626 (inactive) | 19.3% (inactive) | 45.8% (inactive)
21 | COc1ccc(Cl)cc1Nc1nc(C)cc(=O)[nH]1 | 271 | -3.7% (inactive) | 10% (inactive) | 61.7 | 39.6% (inactive) | 44 | -0.562 (inactive) | -2.9e-05 (inactive) | 0.00528 (inactive) | 16% (inactive) | 19.5% (inactive)
22 | O=C(CCn1nc(-c2ccccc2)ccc1=O)N1CCCC1 | 349 | 2.1% (inactive) | -17% (inactive) | 95.9 | -8.9% (inactive) | 106 | -0.577 (inactive) | -2e-05 (inactive) | 0.00645 (inactive) | 6.69% (inactive) | 2.22% (inactive)
23 | CCOC(=O)N1CCN(C(=O)Nc2ccc(Cl)cc2)CC1 | 356 | -3.2% (inactive) | 10.6% (inactive) | 99.4 | 21.3% (inactive) | 103 | -0.462 (inactive) | -4.1e-05 (inactive) | 0.00495 (inactive) | 10.8% (inactive) | 3.42% (inactive)
24 | CC(C)c1ccc(S(=O)(=O)N2CCN(C(=O)c3cccc(F)c3)CC2)cc1 | 363 | 4.2% (inactive) | 17% (inactive) | 100 | -70.8% (inactive) | 118 | -0.525 (inactive) | 0.000166 (inactive) | 0.00667 (inactive) | 14.9% (inactive) | 17% (inactive)
25 | Cc1ccc(SCCNS(=O)(=O)c2ccc(F)cc2)cc1 | 348 | 4% (inactive) | -4.1% (inactive) | 106 | -53.9% (inactive) | 122 | -0.55 (inactive) | -3.1e-05 (inactive) | 0.0043 (inactive) | 8.34% (inactive) | 12.7% (inactive)
26 | CC(C)CCNC(=O)NC(=O)CSc1nnc(-c2ccccc2F)n1N | 572 | 0.4% (inactive) | -5.6% (inactive) | 104 | -223% (inactive) | 178 | -0.517 (inactive) | 9.8e-05 (inactive) | 0.00509 (inactive) | -9.04% (inactive) | -3.83% (inactive)
27 | COc1ccc(NC(=O)Cn2nnc(-c3ccccc3N)n2)cc1OC | 656 | -6.1% (inactive) | 19.9% (inactive) | 100 | -51.2% (inactive) | 121 | -0.595 (inactive) | 1e-05 (inactive) | 0.00531 (inactive) | 17.6% (inactive) | 14.6% (inactive)
28 | CCOc1ccc(S(=O)(=O)Nc2ccccc2C(=O)Nc2ccccc2N2CCOCC2)cc1 | 322 | -2.1% (inactive) | 17.2% (inactive) | 94.9 | -24.9% (inactive) | 106 | -0.522 (inactive) | -3.2e-05 (inactive) | 0.00582 (inactive) | 11.5% (inactive) | 25.7% (inactive)

Source: PubChem BioAssay
